Source: PubChem
RGS4 block: inhibitors of human RGS4. P49798. 310,000 compounds, 0.45% hits. B-score at 10 µM. HEK293 M3R/RGS4 inducible, Fluo-4 calcium flux; active compounds read high; triggered by carbachol at its EC20. AID 463165;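 active means B-score, a plate-corrected calcium signal, over three deviations above library mean, with baseline fluorescence within five deviations of library mean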;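 further: RGS4 expression induced by doxycycline in cells with stable M3 receptor; B-score is computed from the integrated fluorescence ratio over baseline after carbachol; higher B-score means a larger calcium signal and so more RGS4 inhibition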
Target sequence (P49798 whole entry, looked up): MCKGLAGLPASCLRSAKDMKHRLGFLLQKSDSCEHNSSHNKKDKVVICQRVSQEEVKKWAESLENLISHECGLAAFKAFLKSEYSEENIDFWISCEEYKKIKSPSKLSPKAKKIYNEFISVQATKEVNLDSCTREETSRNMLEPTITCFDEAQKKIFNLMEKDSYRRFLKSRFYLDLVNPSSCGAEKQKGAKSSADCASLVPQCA
MrgX1 antag: antagonists of human MrgX1 receptor. 310,000 compounds, 1.3% hits. Q96LB2. B-score at 10 µM. AID 588676. MRGX1-HEK293 calcium flux, Fluo-4, BAM8-22 antagonism; active compounds read low;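 active means calcium-response B-score plate-corrected more than 3 library SD below zero, starting fluorescence within 5 deviations, no agonist response on first addition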;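 further: peak minus trough fluorescence over baseline after final BAM8-22 challenge near maximal dose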
Target sequence (Q96LB2 whole entry, looked up): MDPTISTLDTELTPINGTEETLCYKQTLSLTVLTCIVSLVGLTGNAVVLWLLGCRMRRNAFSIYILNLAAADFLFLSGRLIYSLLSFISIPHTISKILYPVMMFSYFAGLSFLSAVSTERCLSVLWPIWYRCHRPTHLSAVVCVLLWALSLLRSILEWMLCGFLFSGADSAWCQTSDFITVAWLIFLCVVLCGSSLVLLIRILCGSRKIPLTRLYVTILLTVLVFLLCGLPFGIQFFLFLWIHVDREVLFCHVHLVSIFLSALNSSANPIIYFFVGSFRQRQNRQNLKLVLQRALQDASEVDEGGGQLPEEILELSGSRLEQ
MrgX1 allo act: human MrgX1 positive allosteric modulation, primary screen; Q96LB2; B-score at 10 µM; AID 588675; MrgX1-HEK293, Fluo-4 calcium flux, FDSS; active compounds read high; 310,000 compounds, 0.63% hits;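 active means plate-corrected calcium response at least 3 library SD above typical, normal starting fluorescence, not activating the receptor alone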;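 further: compound read alongside a low EC10 to EC30 dose of BAM8-22 agonist; peak minus trough fluorescence over baseline measured at the second addition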
MrgX1 agonist: agonists of human MrgX1 receptor; Q96LB2; MrgX1-HEK293 cells, Fluo-4 calcium fluorescence, agonist mode; active compounds read high; B-score at 10 µM; 310,000 compounds, 0.44% hits; AID 588627;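 active means calcium response B-score plate-corrected fluorescence ratio at least 3 library SD, with starting fluorescence B-score inside 5 SD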
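Test system: HEK293 cells stably expressing human MrgX1 receptor; amount: 15,000 cells per well; doses: compound delivered in addition one of three; times: overnight plating before 1 h dye loading; detection: Fluo-4 NW calcium-flux fluorescence, kinetic read; read-out basis: B-scored fluorescence response ratio; controls: positive and negative controls per plate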
RGS4 pot: RGS4 potentiation or activation. HEK293 M3R/inducible RGS4, carbachol calcium flux Fluo4; active compounds read low. B-score at 10 µM. 310,000 compounds, 0.92% hits. AID 463111;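 active means B-score of the integrated calcium signal more than 4 SD below the library mean, with starting fluorescence not abnormally high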;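 further: negative B-score means reduced calcium response which marks RGS4 activation or potentiation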
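test system = HEK293 cells with stable M3R and inducible RGS4 | schedule = recording 10 s baseline at 1 Hz, 100 s post-agonist | technique = Fluo4-AM (2 µM) calcium-flux fluorescence, kinetic read | measure = Agonist-evoked peak-minus-minimum fluorescence over baseline, integrated ratio, B score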
MrgX1 allo conf: confirmation of human MrgX1 receptor positive allosteric modulators. shares compounds with MrgX1 allo act. MrgX1-HEK293, Fluo-4 calcium fluorescence, FDSS. activation (ratio percentage), % at 10 µM. 1,200 compounds, 13% hits. AID 602413;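 active means ratio at least 3 SD above the weak peptide control, stable starting fluorescence, no direct agonism earlier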;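 further: compound followed by low BAM8-22 agonist challenge near EC20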
HEK293 Ca flux: MrgX1 antagonist counter-screen hit in parental HEK293 cells. shares compounds with MrgX1 antag. Fluo-4 calcium fluorescence, FDSS. fluorescence ratio F(max-min)/F0 at 10 µM. 4,000 compounds, 2% hits. AID 624111;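 active means duplicate-averaged calcium fluorescence ratio at least three times the standard deviation of buffer wells, a nonspecific response in parental cells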
HEK293 Ca counter: activity in parental HEK293 cells without MrgX1. shares compounds with MrgX1 antag. AID 624114. fluorescence ratio F(max-min)/F0 at 10 µM. 4,000 compounds, 0.4% hits. parental HEK293 calcium flux, Fluo-4 fluorescence ratio; active compounds read high;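 active means calcium fluorescence ratio, averaged over duplicates, at least 3 SD of the buffer-well ratio, meaning a nonspecific response in receptor-free cells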;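 further: untransfected parental HEK293 lacking MrgX1 used as counterscreen for MrgX1 allosteric activators; fluorescence change taken during the second addition on a kinetic imager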
HEK293 Ca cntr2: counter-screen for MrgX1 activators: effect in parental HEK293 cells. shares compounds with MrgX1 antag. Fluo-4 calcium fluorescence (FDSS); active compounds read high. fluorescence ratio F(max-min)/F0 at 10 µM. 4,000 compounds, 8.7% hits;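 active means calcium fluorescence ratio at least three times the spread of buffer wells, meaning a non-specific response in parental cells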
Starred values were filed as active, the others as inactive; i = inactive; nt = no result shown. Compounds with a hit are over-represented: about 3.5% of the library has one in this group of screens.

SMILES | RGS4 block | MrgX1 antag | MrgX1 allo act | MrgX1 agonist | RGS4 pot | MrgX1 allo conf | HEK293 Ca flux | HEK293 Ca counter | HEK293 Ca cntr2
COC(=O)c1cc(C(=O)OC)n(Cc2ccc(F)cc2)c1C | i | i | 6.5* | i | i | i | i | i | i
O=C(O)c1ccc(Cl)c(S(=O)(=O)Nc2cccc(C(=O)Nc3cccc(C(F)(F)F)c3)c2)c1 | i | i | i | i | i | nt | nt | nt | nt
COc1ccc(S(=O)(=O)N2CCC(C(=O)NCC3CC3)CC2)cc1 | i | i | 13* | i | i | i | i | i | i
COc1ccc(C(=O)N/N=C/c2c[nH]c3ccccc23)cc1 | i | i | i | i | i | nt | nt | nt | nt
O=C1c2cccc(OCC(=O)N3CCCc4ccccc43)c2CCN1Cc1cccnc1 | i | i | 18* | i | i | i | i | i | i
N#Cc1c(NC(=O)CSc2nc(N)cc(=O)[nH]2)sc2c1CCCCCC2 | i | i | i | i | i | nt | nt | nt | nt
CCc1ccc(C(N)=S)cc1 | i | i | 9* | i | i | i | i | i | i
CCOC(=O)c1cccc(NC(=O)CCc2ccccc2)c1 | i | i | 8.1* | i | i | i | i | i | i
COCCNC(=S)N(CCN(C)C)Cc1cc2cc3c(cc2[nH]c1=O)OCO3 | i | i | i | i | i | nt | nt | nt | nt
O=S(=O)(NC(=S)NC1CCCCC1)c1ccc(Cl)cc1 | i | i | 17* | i | i | 23%* | i | i | i
CCOC(=O)c1c(-c2cccs2)csc1N | i | i | 8.4* | i | i | i | i | i | i
COc1ccc(C2=NS(=O)(=O)N(C)C(C(=O)N3CCOCC3)=C2)cc1OC | i | i | i | i | i | nt | nt | nt | nt
CNc1nc(Nc2ccc(C(C)=O)cc2)nc(OC(C(F)(F)F)C(F)(F)F)n1 | i | i | 8.6* | i | i | i | i | i | i
CCOC(=O)CC1C(=O)NCCN1S(=O)(=O)c1ccc(F)cc1 (stereo not given) | i | i | i | i | i | nt | nt | nt | nt
C/C(=C\C(=S)Nc1ccccc1)Nc1cccc2ccccc12 | i | i | i | i | i | nt | nt | nt | nt
c1ccc(-[n+]2nc(Nc3cccc4ccccc34)sc2-c2c3ccccc3cc3ccccc23)cc1 | nt | i | i | i | nt | nt | nt | nt | nt
Cc1cccc(CN2C[C@]34CC[C@@H](C[C@@H]3S2(=O)=O)O4)c1 | i | i | i | i | i | nt | nt | nt | nt
CCc1nc(N2CCN(S(C)(=O)=O)CC2)c2c3c(sc2n1)CCCC3 | i | i | 7.3* | i | i | i | i | i | i
C#CCOCCOCCOCCNc1nc(N2CCN(C(=O)CCCCCCCCCCNC(=O)[C@H](CCCCN)n3cc(CCO)nn3)CC2)nc(N2CCN(C(=O)CCCCCCCCCCNC(=O)[C@H](CCCCN)n3cc(CCO)nn3)CC2)n1 | nt | i | i | i | nt | nt | nt | nt | nt
COc1ccc(F)cc1S(=O)(=O)Nc1ccc(C)cc1 | i | i | i | i | i | nt | nt | nt | nt
Fc1ccc(CNC(=S)NC2CCCC2)cc1 | i | i | i | i | i | nt | nt | nt | nt
COc1ccc(-c2cc(C(=O)Nc3c(F)cc(F)cc3Br)no2)cc1 | i | i | 8.9* | i | i | i | i | i | i
COc1cc(C(=O)Nc2ccccc2C(=O)NCc2cccnc2)cc(OC)c1OC | i | i | 8.9* | i | i | i | i | i | i
Cc1ccc2[nH]c(=O)c(CN(CC3CCCO3)C(=O)c3cccs3)cc2c1 (stereo not given) | i | i | 35* | i | i | i | i | i | i
CC1CN(C(=O)c2ccc(COCC(F)(F)F)o2)CC(C)O1 (stereo not given) | i | i | i | i | i | nt | nt | nt | nt
